Results: BindingDB's records for doi:10.1016/j.bmcl.2005.08.013 (Kosan Biosciences, 2005)

target: Heat shock protein HSP 90-alpha (Homo sapiens, UniProt P07900); experiment: Binding affinity for human heat shock protein 90 in scintillation proximity assay
How it was run: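 Purified full-length human Hsp90 was used as the target protein. Binding was measured by scintillation proximity assay.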

Kd, > 100 µM:
CO[C@H]1C=CC=C(C)C(=O)Nc2cc(O)c(N=CCN(C)C)c(c2O)C[C@@H](C)C[C@H](OC)[C@H](O)[C@@H](C)/C=C(\C)[C@@H]1OC(=O)NCCO [(2-Hydroxy-ethyl)-carbamic acid (4E,6Z)-(13S,14S,17R,19S)-19-(2-dimethylamino-ethylamino)-13-(S)-hydroxy-8,14-dimethoxy-4,12,16-trimethyl-10-(R)-methyl-3,20,22-trioxo-2-aza-bicyclo[16.3.1]docosa-1(21),4,6,10,18-pentaen-9-yl ester]
CNC(=O)O[C@H]1/C(C)=C/[C@H](C)[C@@H](O)[C@@H](OC)C[C@H](C)Cc2c(O)c(cc(O)c2N=CCN(C)C)NC(=O)C(C)=CC=C[C@@H]1OC [Methyl-carbamic acid (4E,6Z)-(13S,14S,17R,19S)-19-(2-dimethylamino-ethylamino)-13-(S)-hydroxy-8,14-dimethoxy-4,12,16-trimethyl-10-(R)-methyl-3,20,22-trioxo-2-aza-bicyclo[16.3.1]docosa-1(21),4,6,10,18-pentaen-9-yl ester]
CO[C@H]1C=CC=C(C)C(=O)Nc2cc(O)c(N=CCN(C)C)c(c2O)C[C@@H](C)C[C@H](OC)[C@H](O)[C@@H](C)/C=C(\C)[C@@H]1OC(=O)N(C)N [N-Methyl-hydrazinecarboxylic acid (4E,6Z)-(13S,14S,17R,19S)-19-(2-dimethylamino-ethylamino)-13-(S)-hydroxy-8,14-dimethoxy-4,12,16-trimethyl-10-(R)-methyl-3,20,22-trioxo-2-aza-bicyclo[16.3.1]docosa-1(21),4,6,10,18-pentaen-9-yl ester]
CO[C@H]1C=CC=C(C)C(=O)Nc2cc(O)c(N=CCN(C)C)c(c2O)C[C@@H](C)C[C@H](OC)[C@H](O)[C@@H](C)/C=C(\C)[C@@H]1OC(=O)NN [Hydrazinecarboxylic acid (4E,6Z)-(13S,14S,17R,19S)-19-(2-dimethylamino-ethylamino)-13-(S)-hydroxy-8,14-dimethoxy-4,12,16-trimethyl-10-(R)-methyl-3,20,22-trioxo-2-aza-bicyclo[16.3.1]docosa-1(21),4,6,10,18-pentaen-9-yl ester]
CO[C@H]1C=CC=C(C)C(=O)Nc2cc(O)c(N=CCN(C)C)c(c2O)C[C@@H](C)C[C@H](OC)[C@H](O)[C@@H](C)/C=C(\C)[C@@H]1OC(=O)NCC(N)=O [Carbamoylmethyl-carbamic acid (4E,6Z)-(13S,14S,17R,19S)-19-(2-dimethylamino-ethylamino)-13-(S)-hydroxy-8,14-dimethoxy-4,12,16-trimethyl-10-(R)-methyl-3,20,22-trioxo-2-aza-bicyclo[16.3.1]docosa-1(21),4,6,10,18-pentaen-9-yl ester]
CO[C@H]1C=CC=C(C)C(=O)Nc2cc(O)c(N=CCN(C)C)c(c2O)C[C@@H](C)C[C@H](OC)[C@H](O)[C@@H](C)/C=C(\C)[C@@H]1OC(=O)NCCN(C)C [(2-Dimethylamino-ethyl)-carbamic acid (4E,6Z)-(13S,14S,17R,19S)-19-(2-dimethylamino-ethylamino)-13-(S)-hydroxy-8,14-dimethoxy-4,12,16-trimethyl-10-(R)-methyl-3,20,22-trioxo-2-aza-bicyclo[16.3.1]docosa-1(21),4,6,10,18-pentaen-9-yl ester]
CO[C@H]1C=CC=C(C)C(=O)Nc2cc(O)c(N=CCF)c(c2O)C[C@@H](C)C[C@H](OC)[C@H](O)[C@@H](C)/C=C(\C)[C@@H]1OC(=O)NN [Hydrazinecarboxylic acid (4E,6Z)-(13S,14S,17R,19S)-19-(2-fluoro-ethylamino)-13-(S)-hydroxy-8,14-dimethoxy-4,12,16-trimethyl-10-(R)-methyl-3,20,22-trioxo-2-aza-bicyclo[16.3.1]docosa-1(21),4,6,10,18-pentaen-9-yl ester]
CO[C@H]1C=CC=C(C)C(=O)Nc2cc(O)c(N=CCF)c(c2O)C[C@@H](C)C[C@H](OC)[C@H](O)[C@@H](C)/C=C(\C)[C@@H]1OC(=O)NO [Geldanamycin derivative]
CO[C@H]1C=CC=C(C)C(=O)Nc2cc(O)c(N3CCC3)c(c2O)C=C(C)C[C@H](OC)[C@H](O)[C@@H](C)/C=C(\C)[C@@H]1OC(=O)NO [Geldanamycin derivative]
CONC(=O)O[C@H]1/C(C)=C/[C@H](C)[C@@H](O)[C@@H](OC)C[C@H](C)Cc2c(O)c(cc(O)c2N=CCN(C)C)NC(=O)C(C)=CC=C[C@@H]1OC [Geldanamycin derivative]
CO[C@H]1C=CC=C(C)C(=O)Nc2cc(O)c(N3CCC3)c(c2O)C=C(C)C[C@H](OC)[C@H](O)[C@@H](C)/C=C(\C)[C@@H]1OC(=O)NN [Hydrazinecarboxylic acid (4E,6Z)-(13S,14S,17R,19S)-19-azetidin-1-yl-13-(S)-hydroxy-8,14-dimethoxy-4,12,16-trimethyl-10-(R)-methyl-3,20,22-trioxo-2-aza-bicyclo[16.3.1]docosa-1(21),4,6,10,18-pentaen-9-yl ester]
CO[C@H]1C=CC=C(C)C(=O)Nc2cc(O)c(N=CCN(C)C)c(c2O)C[C@@H](C)C[C@H](OC)[C@H](O)[C@@H](C)/C=C(\C)[C@@H]1OC(=O)c1cnc[nH]1 [3H-Imidazole-4-carboxylic acid (E)-(8R,10R,15S,20S)-19-(2-dimethylamino-ethylamino)-13-(S)-hydroxy-8,14-dimethoxy-4,12,16-trimethyl-10-(S)-methyl-3,20,22-trioxo-2-aza-bicyclo[16.3.1]docosa-1(21),4,6,10,18-pentaen-9-yl ester]
CO[C@H]1C=CC=C(C)C(=O)Nc2cc(O)c(N=CCN(C)C)c(c2O)C[C@@H](C)C[C@H](OC)[C@H](O)[C@@H](C)/C=C(\C)[C@@H]1OC(=O)c1ccc[nH]1 [1H-Pyrrole-2-carboxylic acid (E)-(8R,10R,15S,20S)-19-(2-dimethylamino-ethylamino)-13-(S)-hydroxy-8,14-dimethoxy-4,12,16-trimethyl-10-(S)-methyl-3,20,22-trioxo-2-aza-bicyclo[16.3.1]docosa-1(21),4,6,10,18-pentaen-9-yl ester]
